Results from ChEMBL document CHEMBL1131531, “cycloSal-2',3'-dideoxy-2',3'-didehydrothymidine monophosphate (cycloSal-d4TMP): synthesis and antiviral evaluation of a new d4TMP delivery system” (J Med Chem, 1998).

Key:
CCRF-CEM [1] = assay: The cytotoxicity was measured on wild type CEM/O cells for R configuration; type: functional; conditions: Homo sapiens
CCRF-CEM [2] = assay: Antiviral activity was measured on HIV-2 in wild-type CEM/O cells for S configuration; type: functional, cell-based; conditions: Homo sapiens
CCRF-CEM [3] = assay: (§1) Antiviral activity was measured on HIV-2 in mutant thymidine kinase-deficient CEM/TK- cells; type: functional, cell-based; conditions: Homo sapiens
CCRF-CEM [4] = assay: Antiviral activity was measured on HIV-2 in mutant thymidine kinase-deficient CEM/TK- cells for S configuration; type: functional, cell-based; conditions: Homo sapiens
CCRF-CEM [5] = assay: Antiviral activity was measured on HIV-1 in wild-type CEM/O cells for S configuration; type: functional, cell-based; conditions: Homo sapiens
[6] = Partition coefficient was measured.; type: ADME; conditions: octanol/water
In short: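 Compound dissolved in 1-octanol and mixed with equal volume of phosphate buffer (10 mmol, pH 6.8). Vortexed 10 min, phases separated by centrifugation. Each phase analysed by reversed-phase HPLC (UV 265 nm). Pa taken as the quotient of peak areas.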

CCRF-CEM [7] = assay: The cytotoxicity was measured on wild type CEM/O cells.; type: functional; conditions: Homo sapiens
[8] = Half-life period was measured in RPMI-1640 culture medium at 37 degree C with 10% heat-inactivated fetal calf serum..; type: ADME; conditions: cattle
CCRF-CEM [9] = assay: Antiviral activity was measured on HIV-1 in wild-type CEM/O cells; type: functional, cell-based, Homo sapiens
[10] = Half-life period was measured in 30 mM sodium borate buffer at pH 8.9 at 37 degree C; type: ADME
CCRF-CEM [11] = assay: Antiviral activity was measured on HIV-2 in wild-type CEM/O cells; type: functional, cell-based, Homo sapiens
[12] = Half-life period was measured in 30 mM sodium phosphate buffer at pH 7.3 at 37 degree C; type: ADME
CCRF-CEM [13] = assay: Antiviral activity was measured on HIV-1 in wild-type CEM/O cells for R configuration; type: functional, cell-based; conditions: Homo sapiens
CCRF-CEM [14] = assay: Antiviral activity was measured on HIV-2 in mutant thymidine kinase-deficient CEM/TK- cells for R configuration; type: functional, cell-based; conditions: Homo sapiens
CCRF-CEM [15] = assay: The cytotoxicity was measured on wild type CEM/O cells for S configuration; type: functional; conditions: Homo sapiens
[16] = Half-life period was measured in RPMI-1640 culture medium at 37 degree C without FCS.; type: ADME; conditions: RPMI-1640 culture medium without FCS
CCRF-CEM [17] = assay: Antiviral activity was measured on HIV-2 in wild-type CEM/O cells for R configuration; type: functional, cell-based; conditions: Homo sapiens
[18] = Half-life period was measured in 30 mM TRIS buffer at pH 6.9 at 37 degree C; type: ADME
CCRF-CEM [19] = assay: as §1; type: functional, cell-based; conditions: Homo sapiens; remark: listed apart in the source
In short: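 CEM/O or TK-deficient CEM/TK- cells at 4 × 10⁵ cells/mL infected with HIV-1 (HTLV-IIIB) or HIV-2 (LAV 2) at ~100 CCID50/mL. Infected suspension mixed 1:1 with serial compound dilutions. Giant cell formation scored microscopically after 4 days.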

MT4 [20] = assay: Antiviral activity was measured on HIV-1 in MT-4 cells; type: functional, cell-based; conditions: Homo sapiens
MT4 [21] = assay: Antiviral activity was measured on HIV-2 in MT-4 cells; type: functional, cell-based; conditions: Homo sapiens
MT4 [22] = assay: Antiviral activity was measured on HIV-1 in MT-4 cells for R configuration; type: functional, cell-based; conditions: Homo sapiens
MT4 [23] = assay: Antiviral activity was measured on HIV-2 in MT-4 cells for R configuration; type: functional, cell-based; conditions: Homo sapiens
CCRF-CEM [24] = assay: The cytotoxicity was measured on wild type CEM/O cells; type: functional; conditions: Homo sapiens

COc1cccc2c1OP(=O)(OCC1C=CC(n3cc(C)c(=O)[nH]c3=O)O1)OC2 (stereo unspecified)
CC50 (CCRF-CEM [1]): 38000 nM
EC50 (CCRF-CEM [2]): 1030 nM
EC50 (CCRF-CEM [3]): 170 nM
EC50 (CCRF-CEM [4]): 9670 nM
EC50 (CCRF-CEM [5]): 470 nM
Pa [6]: 1.4
CC50 (CCRF-CEM [7]): 35000 nM
half-life [8]: 2 h
EC50 (CCRF-CEM [9]; Homo sapiens, CCRF-CEM): 170 nM
half-life [10]: 0.4 h
EC50 (CCRF-CEM [11]; Homo sapiens, CCRF-CEM): 420 nM
half-life [12]: 1.4 h
EC50 (CCRF-CEM [13]): 140 nM
EC50 (CCRF-CEM [14]): 120 nM
CC50 (CCRF-CEM [15]): 84000 nM
half-life [16]: 3.2 h
EC50 (CCRF-CEM [17]): 170 nM
half-life [18]: 9.5 h

COc1ccc(O)c(CO)c1
CC50 (CCRF-CEM [7]): 158000 nM
EC50 (CCRF-CEM [9]; Homo sapiens, CCRF-CEM): > 250000 nM
EC50 (CCRF-CEM [11]; Homo sapiens, CCRF-CEM): > 250000 nM

OCc1ccccc1O [SALICYL ALCOHOL]
CC50 (CCRF-CEM [7]): > 250000 nM
EC50 (CCRF-CEM [9]; Homo sapiens, CCRF-CEM): > 250000 nM
EC50 (CCRF-CEM [11]; Homo sapiens, CCRF-CEM): > 250000 nM

Cc1cc(C)c2c(c1)COP(=O)(OCC1C=CC(n3cc(C)c(=O)[nH]c3=O)O1)O2 (stereo unspecified)
Pa [6]: 15.3

COc1ccc2c(c1)COP(=O)(OC[C@@H]1C=C[C@H](n3cc(C)c(=O)[nH]c3=O)O1)O2 (stereo partly specified)
EC50 (CCRF-CEM [3]): 800 nM
Pa [6]: 2.3
CC50 (CCRF-CEM [7]): 39000 nM
half-life [8]: 4.3 h
EC50 (CCRF-CEM [9]; Homo sapiens, CCRF-CEM): 180 nM
half-life [10]: 1.07 h
EC50 (CCRF-CEM [11]; Homo sapiens, CCRF-CEM): 700 nM
half-life [12]: 7.2 h
half-life [16]: 7.2 h
half-life [18]: 28.3 h

Cc1cn(C2C=CC(COP3(=O)OCc4cc(Cl)ccc4O3)O2)c(=O)[nH]c1=O (stereo unspecified)
EC50 (CCRF-CEM [19]): 2670 nM
Pa [6]: 7.6
CC50 (CCRF-CEM [7]): 49000 nM
EC50 (CCRF-CEM [11]; Homo sapiens, CCRF-CEM): 1400 nM
EC50 (MT4 [20]): 31 nM
EC50 (MT4 [21]): 38 nM

Cc1cccc2c1OP(=O)(OC[C@@H]1C=C[C@H](n3cc(C)c(=O)[nH]c3=O)O1)OC2 (stereo partly specified)
CC50 (CCRF-CEM [1]): 11000 nM
EC50 (CCRF-CEM [2]): 1100 nM
EC50 (MT4 [22]): 12 nM
EC50 (CCRF-CEM [3]): 93 nM
EC50 (CCRF-CEM [4]): 700 nM
EC50 (CCRF-CEM [5]): 420 nM
Pa [6]: 5.1
CC50 (CCRF-CEM [7]): 21000 nM
half-life [8]: 9.1 h
EC50 (MT4 [23]): 11 nM
EC50 (CCRF-CEM [9]; Homo sapiens, CCRF-CEM): 87 nM
half-life [10]: 1.5 h
EC50 (CCRF-CEM [11]; Homo sapiens, CCRF-CEM): 120 nM
EC50 (MT4 [20]): 28 nM
half-life [12]: 10.2 h
EC50 (CCRF-CEM [13]): 80 nM
EC50 (CCRF-CEM [14]): 63 nM
CC50 (CCRF-CEM [15]): 76000 nM
half-life [16]: 16 h
EC50 (MT4 [21]): 33 nM
EC50 (CCRF-CEM [17]): 67 nM
half-life [18]: 68.5 h

Cc1cn([C@H]2C=C[C@@H](COP3(=O)OCc4ccccc4O3)O2)c(=O)[nH]c1=O (stereo partly specified)
Pa [6]: 1.9

Cc1cccc(CO)c1O
CC50 (CCRF-CEM [7]): > 250000 nM
EC50 (CCRF-CEM [9]; Homo sapiens, CCRF-CEM): > 250000 nM
EC50 (CCRF-CEM [11]; Homo sapiens, CCRF-CEM): > 250000 nM

Cc1ccc2c(c1)COP(=O)(OC[C@@H]1C=C[C@H](n3cc(C)c(=O)[nH]c3=O)O1)O2 (stereo partly specified)
Pa [6]: 5.4

Cc1cn([C@H]2C[C@H](N=[N+]=[N-])[C@@H](CO)O2)c(=O)[nH]c1=O [ZIDOVUDINE]
EC50 (CCRF-CEM [3]): > 100000 nM
CC50 (CCRF-CEM [7]): > 100000 nM
EC50 (CCRF-CEM [9]; Homo sapiens, CCRF-CEM): 7 nM

Cc1cn([C@H]2C=C[C@@H](COP3(=O)OCc4cc([N+](=O)[O-])ccc4O3)O2)c(=O)[nH]c1=O (stereo partly specified)
EC50 (CCRF-CEM [19]): 40000 nM
Pa [6]: 1.5
CC50 (CCRF-CEM [7]): 75000 nM
EC50 (CCRF-CEM [9]; Homo sapiens, CCRF-CEM): 290 nM
EC50 (CCRF-CEM [11]; Homo sapiens, CCRF-CEM): 400 nM

Cc1cn([C@H]2C=C[C@@H](CO)O2)c(=O)[nH]c1=O [STAVUDINE]
EC50 (CCRF-CEM [3]): 15000 nM
Pa [6]: 0.15
CC50 (CCRF-CEM [7]): 56000 nM
EC50 (CCRF-CEM [9]; Homo sapiens, CCRF-CEM): 180 nM
EC50 (CCRF-CEM [9]; ccrf-cem): 180 nM
EC50 (CCRF-CEM [11]; Homo sapiens, CCRF-CEM): 260 nM
EC50 (CCRF-CEM [11]; ccrf-cem): 260 nM
CC50 (CCRF-CEM [24]): 56000 nM
EC50 (MT4 [20]): 18 nM
EC50 (MT4 [21]): 22 nM
